Test results published in ChEMBL document CHEMBL3132745, “Synthesis and Antimicrobial Activities of His(2-aryl)-Arg and Trp-His(2-aryl) Classes of Dipeptidomimetics” (Medchemcomm, 2014).
Values after ≈ are worked out from the molar mass of the structure shown. Active and inactive are the calls of the source.

How the values were obtained:
[1] = tested on: Escherichia coli; assay: Antibacterial activity against Escherichia coli ATCC 35218 assessed as growth inhibition after 16-20 hrs by CLSI method; type: functional, organism-based
[2] = tested on: Staphylococcus aureus; assay: Antibacterial activity against Staphylococcus aureus ATCC 29213 assessed as growth inhibition after 16-20 hrs by CLSI method; type: functional, organism-based
[3] = tested on: Aspergillus fumigatus; assay: Antifungal activity against Aspergillus fumigatus assessed as growth inhibition; type: functional, organism-based
[4] = tested on: Pichia kudriavzevii; assay: Antifungal activity against Candida krusei assessed as growth inhibition; type: functional, organism-based
[5] = Selectivity index, ratio of cytotoxicity against human SK-MEL cells to IC50 for Cryptococcus neoformans ATCC 90113; type: toxicity, cell-based; details: read-out: Selectivity Index
[6] = tested on: BT-549; assay: Cytotoxicity against human BT549 cells assessed as cell viability after 48 hrs by neutral red uptake assay; type: cell-based; details: bt-549, 48 h
How it was run: (§1)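 Neutral red uptake assay on human cancer lines (SK-MEL, KB, BT-549, SK-OV-3) and noncancerous mammalian cells (VERO, LLC-PK1). Highest tested concentration was 10 µg/mL.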

[7] = tested on: SK-MEL; assay: Cytotoxicity against human SK-MEL cells assessed as cell viability after 48 hrs by neutral red uptake assay; type: cell-based; how it was run: as §1
[8] = tested on: Vero; assay: Cytotoxicity against african green monkey Vero cells assessed as cell viability after 48 hrs by neutral red uptake assay; type: cell-based; details: chlorocebus sabaeus; how it was run: as §1
[9] = tested on: Cryptococcus neoformans; assay: Antifungal activity against Cryptococcus neoformans ATCC 90113 assessed as growth inhibition after 70-74 hrs by CLSI method; type: functional, organism-based; details: Cryptococcus neoformans, ATCC 90113; for IC50: read-out: IC50
[10] = tested on: LLC-PK1; assay: Cytotoxicity against pig LLC-PK1 cells assessed as cell viability after 48 hrs by neutral red uptake assay; type: cell-based, Sus scrofa; details: llc-pk1, 48 h; how it was run: as §1
[11] = tested on: Nakaseomyces glabratus; assay: Antifungal activity against Candida glabrata assessed as growth inhibition; type: functional, organism-based
[12] = tested on: Candida albicans; assay: Antifungal activity against Candida albicans assessed as growth inhibition; type: functional, organism-based
[13] = Selectivity index, ratio of cytotoxicity against african green monkey Vero cells to IC50 for Cryptococcus neoformans ATCC 90113; type: toxicity, cell-based; details: read-out: Selectivity Index
[14] = Selectivity index, ratio of cytotoxicity against human KB cells to IC50 for Cryptococcus neoformans ATCC 90113; type: toxicity, cell-based; details: read-out: Selectivity Index
[15] = tested on: KB; assay: Cytotoxicity against human KB cells assessed as cell viability after 48 hrs by neutral red uptake assay; type: cell-based; how it was run: as §1
[16] = Selectivity index, ratio of cytotoxicity against human SKOV3 cells to IC50 for Cryptococcus neoformans ATCC 90113; type: toxicity, cell-based, SK-OV-3; details: read-out: Selectivity Index
[17] = Selectivity index, ratio of cytotoxicity against human BT549 cells to IC50 for Cryptococcus neoformans ATCC 90113; type: toxicity, cell-based, BT-549; details: read-out: Selectivity Index
[18] = tested on: Staphylococcus aureus; assay: Antibacterial activity against methicillin-resistant Staphylococcus aureus ATCC 33591 assessed as growth inhibition after 16-20 hrs by CLSI method; type: functional, organism-based
[19] = tested on: SK-OV-3; assay: Cytotoxicity against human SKOV3 cells assessed as cell viability after 48 hrs by neutral red uptake assay; type: cell-based; details: sk-ov-3, 48 h; how it was run: as §1
[20] = Selectivity index, ratio of cytotoxicity against pig LLC-PK1 cells to IC50 for Cryptococcus neoformans ATCC 90113; type: toxicity, cell-based; details: read-out: Selectivity Index

Compound | growth inhibition (GI) [1] | growth inhibition (GI) [3] | growth inhibition (GI) [4] | selectivity ratio [5] | Activity [6] | Activity [7] | Activity [8] | MFC [9] | MIC [9] | IC50 [9] | Activity [10] | growth inhibition (GI) [11] | growth inhibition (GI) [12] | selectivity ratio [13] | selectivity ratio [14] | Activity [15] | selectivity ratio [16] | selectivity ratio [17] | Activity [19] | selectivity ratio [20] | other results
CC(C)(C)OC(=O)N[C@@H](Cc1c[nH]c(-c2cccc3ccccc23)n1)C(=O)N[C@@H](CCCNC(=N)N)C(=O)NCc1ccccc1 | inactive | inactive | inactive | > 3.6 | > 10 µg/mL | > 10 µg/mL | > 10 µg/mL | 5 mg/L (≈ 7.98 µM) | 5 mg/L (≈ 7.98 µM) | 2.79 mg/L (≈ 4.45 µM) | > 10 µg/mL | inactive | inactive | > 3.6 | > 3.6 | > 10 µg/mL | > 3.6 | > 3.6 | > 10 µg/mL | > 3.6 | IC50 [2]: 16.4 mg/L (≈ 26.1 µM); MBC [18]: inactive; MIC ([18]; Staphylococcus aureus, ATCC 33591): 20 mg/L (≈ 31.9 µM); IC50 ([18]; Staphylococcus aureus, ATCC 33591, read-out: IC50): 13.2 mg/L (≈ 21.1 µM)
COC(=O)[C@H](CCCNC(=N)N)NC(=O)[C@@H](N)Cc1c[nH]c(-c2cccc3ccccc23)n1 | inactive | inactive | inactive | > 7.3 | > 10 µg/mL | > 10 µg/mL | > 10 µg/mL | 2.5 mg/L (≈ 5.54 µM) | 2.5 mg/L (≈ 5.54 µM) | 1.38 mg/L (≈ 3.06 µM) | > 10 µg/mL | inactive | inactive | > 7.3 | > 7.3 | > 10 µg/mL | > 7.3 | > 7.3 | > 10 µg/mL | > 7.3 | 
COC(=O)[C@H](CCCNC(=N)N)NC(=O)[C@H](Cc1c[nH]c(-c2cccc3ccccc23)n1)NC(=O)OC(C)(C)C | inactive | inactive | inactive | > 8 | > 10 µg/mL | > 10 µg/mL | > 10 µg/mL | 2.5 mg/L (≈ 4.53 µM) | 2.5 mg/L (≈ 4.53 µM) | 1.25 mg/L (≈ 2.27 µM) | > 10 µg/mL | inactive | inactive | > 8 | > 8 | > 10 µg/mL | > 8 | > 8 | > 10 µg/mL | > 8 | 
COc1ccc(-c2nc(C[C@H](NC(=O)OC(C)(C)C)C(=O)N[C@@H](CCCNC(=N)N)C(=O)NCc3ccccc3)c[nH]2)cc1 | inactive | inactive | inactive | > 1.7 | > 10 µg/mL | > 10 µg/mL | > 10 µg/mL | 10 mg/L (≈ 16.5 µM) | 10 mg/L (≈ 16.5 µM) | 5.77 mg/L (≈ 9.51 µM) | > 10 µg/mL | inactive | inactive | > 1.7 | > 1.7 | > 10 µg/mL | > 1.7 | > 1.7 | > 10 µg/mL | > 1.7 | 
N=C(N)NCCC[C@H](NC(=O)[C@@H](N)Cc1c[nH]c(-c2cccc3ccccc23)n1)C(=O)NCc1ccccc1 | inactive | inactive | inactive | > 16.1 | > 10 µg/mL | > 10 µg/mL | > 10 µg/mL | 1.25 mg/L (≈ 2.37 µM) | 1.25 mg/L (≈ 2.37 µM) | 0.62 mg/L (≈ 1.18 µM) | > 10 µg/mL | inactive | inactive | > 16.1 | > 16.1 | > 10 µg/mL | > 16.1 | > 16.1 | > 10 µg/mL | > 16.1 | 
CC(C)(C)OC(=O)N[C@@H](Cc1c[nH]c(-c2ccccc2)n1)C(=O)N[C@@H](CCCNC(=N)N)C(=O)NCc1ccccc1 | inactive | inactive | inactive | > 3.9 | > 10 µg/mL | > 10 µg/mL | > 10 µg/mL | 5 mg/L (≈ 8.67 µM) | 5 mg/L (≈ 8.67 µM) | 2.56 mg/L (≈ 4.44 µM) | > 10 µg/mL | inactive | inactive | > 3.9 | > 3.9 | > 10 µg/mL | > 3.9 | > 3.9 | > 10 µg/mL | > 3.9 | 
COC(=O)[C@H](CCCNC(=N)N)NC(=O)[C@@H](N)Cc1c[nH]c(-c2ccc(-c3ccccc3)cc2)n1 | inactive | inactive | inactive | > 1.8 | > 10 µg/mL | > 10 µg/mL | > 10 µg/mL | 10 mg/L (≈ 20.9 µM) | 10 mg/L (≈ 20.9 µM) | 5.49 mg/L (≈ 11.5 µM) | > 10 µg/mL | inactive | inactive | > 1.8 | > 1.8 | > 10 µg/mL | > 1.8 | > 1.8 | > 10 µg/mL | > 1.8 | 
N=C(N)NCCC[C@H](NC(=O)[C@@H](N)Cc1c[nH]c(-c2ccccc2)n1)C(=O)NCc1ccccc1 | inactive | inactive | inactive | > 8.2 | > 10 µg/mL | > 10 µg/mL | > 10 µg/mL | 2.5 mg/L (≈ 5.25 µM) | 2.5 mg/L (≈ 5.25 µM) | 1.22 mg/L (≈ 2.56 µM) | > 10 µg/mL | inactive | inactive | > 8.2 | > 8.2 | > 10 µg/mL | > 8.2 | > 8.2 | > 10 µg/mL | > 8.2 | 
Cc1ccc(-c2nc(C[C@H](NC(=O)OC(C)(C)C)C(=O)N[C@@H](CCCNC(=N)N)C(=O)NCc3ccccc3)c[nH]2)cc1 | inactive | inactive | inactive | > 1.7 | > 10 µg/mL | > 10 µg/mL | > 10 µg/mL | 10 mg/L (≈ 16.9 µM) | 10 mg/L (≈ 16.9 µM) | 6.04 mg/L (≈ 10.2 µM) | > 10 µg/mL | inactive | inactive | > 1.7 | > 1.7 | > 10 µg/mL | > 1.7 | > 1.7 | > 10 µg/mL | > 1.7 | 
COC(=O)[C@H](Cc1c[nH]c(-c2ccc(-c3ccccc3)cc2)n1)NC(=O)[C@@H](N)Cc1c[nH]c2ccccc12 | inactive | inactive | inactive | > 2.6 | > 10 µg/mL | > 10 µg/mL | > 10 µg/mL | 20 mg/L (≈ 39.4 µM) | 10 mg/L (≈ 19.7 µM) | 3.82 mg/L (≈ 7.53 µM) | > 10 µg/mL | inactive | inactive | > 2.6 | > 2.6 | > 10 µg/mL | > 2.6 | > 2.6 | > 10 µg/mL | > 2.6 | 
